# Results taken from ChEMBL document CHEMBL1123192 (J Med Chem, 1986).
# What was measured:
# [1] = system: Rattus norvegicus; test: Maximal change in heart rate (HR) measured as % change from pretreatment value at dose of 25 mg/kg; assay type: functional
# In short: (§1)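 Spontaneously hypertensive rats; test agent dissolved or dispersed in 0.5% methylcellulose and given by gastric gavage at 5 mL/kg after a 1-h equilibration. Doses ranged from 1 to 100 mg/kg, with 4–8 animals per dose. MABP and HR were monitored for 4 h. Pretreatment values and maximal % change were recorded, and maximal changes were compared with vehicle by Dunnett's t test.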
# [2] = system: Rattus norvegicus; test: Maximal change in heart rate (HR) measured as pretreatment value at dose of 2.5 mg/kg in SHR; assay type: functional; in short: as §1
# [3] = system: Rattus norvegicus; test: Maximal change in heart rate (HR) measured as pretreatment value at dose of 5 mg/kg in SHR; assay type: functional; in short: as §1
# [4] = system: Rattus norvegicus; test: Maximal change in heart rate (HR) measured as pretreatment value at dose of 1 mg/kg in SHR; assay type: functional; in short: as §1
# [5] = system: Rattus norvegicus; test: Maximal change in mean arterial blood pressure (MABP) measured as pretreatment value at dose of 2.5 mg/kg in SHR; assay type: functional; in short: as §1
# [6] = system: Rattus norvegicus; test: Maximal change in mean arterial blood pressure (MABP) measured as % change from pretreatment value at dose of 100 mg/kg in SHR; assay type: functional; in short: as §1
# [7] = system: Rattus norvegicus; test: Maximal change in mean arterial blood pressure (MABP) measured as pretreatment value at dose of 5 mg/kg in SHR; assay type: functional; in short: as §1
# [8] = system: Rattus norvegicus; test: Maximal change in mean arterial blood pressure (MABP) measured as pretreatment value at dose of 10 mg/kg in SHR; assay type: functional; in short: as §1
# [9] = system: Rattus norvegicus; test: Maximal change in mean arterial blood pressure (MABP) measured as pretreatment value at dose of 25 mg/kg in SHR; assay type: functional; in short: as §1
# [10] = system: Rattus norvegicus; test: Maximal change in mean arterial blood pressure (MABP) measured as % change from pretreatment value at dose of 2.5 mg/kg in SHR; assay type: functional; in short: as §1
# [11] = system: Rattus norvegicus; test: Maximal change in mean arterial blood pressure (MABP) measured as pretreatment value at dose of 100 mg/kg in SHR; assay type: functional; in short: as §1
# [12] = system: Rattus norvegicus; test: Maximal change in heart rate (HR) measured as pretreatment value at dose of 25 mg/kg in SHR; assay type: functional; in short: as §1
# [13] = system: Rattus norvegicus; test: Maximal change in heart rate (HR) measured as % change from pretreatment value at dose of 2.5 mg/kg; assay type: functional; in short: as §1
# [14] = system: Rattus norvegicus; test: Maximal change in heart rate (HR) measured as % change from pretreatment value at dose of 5 mg/kg; assay type: functional; in short: as §1
# [15] = species: Cavia porcellus; test: Beta-2-adrenoceptor ISA (intrinsic sympathomimetic activity)was measured as relaxant effect against a PGF2-alpha contracted guinea pig trachea at 3x10E -7 M; assay type: functional
# [16] = target: Beta-1 adrenergic receptor (Cavia porcellus, UniProt B0FL73); test: The compound was evaluated for the antagonistic activity against beta-1 adrenergic receptor; assay type: functional; details: read-out: pA2 (converted)
# In short: (§2)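 Isolated tissue suited to each receptor test, held in 10-mL organ baths of Krebs-Henseleit solution at 37 °C and gassed with 95% O2/5% CO2. Antagonism was judged by how several concentrations of test agent altered a cumulative concentration-response curve to a receptor-specific agonist.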
# [17] = system: Rattus norvegicus; test: Maximal change in mean arterial blood pressure (MABP) measured as % change from pretreatment value at dose of 5 mg/kg in SHR; assay type: functional; in short: as §1
# [18] = system: Rattus norvegicus; test: Maximal change in mean arterial blood pressure (MABP) measured as pretreatment value at dose of 1 mg/kg in SHR; assay type: functional; in short: as §1
# [19] = system: Rattus norvegicus; test: Maximal change in mean arterial blood pressure (MABP) measured as % change from pretreatment value at dose of 10 mg/kg in SHR; assay type: functional; in short: as §1
# [20] = system: Rattus norvegicus; test: Maximal change in heart rate (HR) measured as pretreatment value at dose of 100 mg/kg in SHR; assay type: functional; in short: as §1
# [21] = target: Beta-2 adrenergic receptor (Cavia porcellus, UniProt Q8K4Z4); test: The compound was evaluated for the antagonistic activity against beta-2 adrenergic receptor.; assay type: functional; details: read-out: pA2 (converted); in short: as §2
# [22] = system: Rattus norvegicus; test: Maximal change in heart rate (HR) measured as % change from pretreatment value at dose of 100 mg/kg in SHR; assay type: functional; in short: as §1
# [23] = target: T1, Adrenergic receptor alpha-2 (Rattus norvegicus, UniProt P22086+P19328+P22909); test: The compound was evaluated for the antagonistic activity against alpha-2 adrenergic receptor.; assay type: functional
# T1 sequence (P22086 whole entry): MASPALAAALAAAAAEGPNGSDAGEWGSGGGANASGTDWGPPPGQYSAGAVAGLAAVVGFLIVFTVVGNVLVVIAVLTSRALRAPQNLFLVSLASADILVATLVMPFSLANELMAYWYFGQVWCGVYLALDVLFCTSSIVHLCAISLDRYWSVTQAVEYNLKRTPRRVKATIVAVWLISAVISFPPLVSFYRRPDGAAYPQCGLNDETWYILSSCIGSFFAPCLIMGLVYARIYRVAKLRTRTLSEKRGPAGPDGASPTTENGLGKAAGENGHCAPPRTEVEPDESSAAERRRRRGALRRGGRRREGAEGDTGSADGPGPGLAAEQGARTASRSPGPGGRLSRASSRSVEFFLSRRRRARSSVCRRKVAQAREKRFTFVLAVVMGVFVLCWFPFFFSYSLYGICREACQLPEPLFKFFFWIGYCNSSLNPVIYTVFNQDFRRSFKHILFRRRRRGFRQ
# T1 sequence (P19328 whole entry): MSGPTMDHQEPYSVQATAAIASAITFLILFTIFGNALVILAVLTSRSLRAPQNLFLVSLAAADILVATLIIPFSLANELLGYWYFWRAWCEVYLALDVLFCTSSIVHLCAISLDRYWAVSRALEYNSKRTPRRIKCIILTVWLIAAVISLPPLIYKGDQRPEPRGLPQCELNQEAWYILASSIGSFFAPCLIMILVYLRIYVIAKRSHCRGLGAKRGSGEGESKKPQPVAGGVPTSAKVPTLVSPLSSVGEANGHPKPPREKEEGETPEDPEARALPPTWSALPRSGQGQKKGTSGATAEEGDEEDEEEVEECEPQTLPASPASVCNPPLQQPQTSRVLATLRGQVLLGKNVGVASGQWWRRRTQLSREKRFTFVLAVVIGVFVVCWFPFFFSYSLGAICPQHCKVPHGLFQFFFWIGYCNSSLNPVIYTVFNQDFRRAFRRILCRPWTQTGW
# T1 sequence (P22909 whole entry): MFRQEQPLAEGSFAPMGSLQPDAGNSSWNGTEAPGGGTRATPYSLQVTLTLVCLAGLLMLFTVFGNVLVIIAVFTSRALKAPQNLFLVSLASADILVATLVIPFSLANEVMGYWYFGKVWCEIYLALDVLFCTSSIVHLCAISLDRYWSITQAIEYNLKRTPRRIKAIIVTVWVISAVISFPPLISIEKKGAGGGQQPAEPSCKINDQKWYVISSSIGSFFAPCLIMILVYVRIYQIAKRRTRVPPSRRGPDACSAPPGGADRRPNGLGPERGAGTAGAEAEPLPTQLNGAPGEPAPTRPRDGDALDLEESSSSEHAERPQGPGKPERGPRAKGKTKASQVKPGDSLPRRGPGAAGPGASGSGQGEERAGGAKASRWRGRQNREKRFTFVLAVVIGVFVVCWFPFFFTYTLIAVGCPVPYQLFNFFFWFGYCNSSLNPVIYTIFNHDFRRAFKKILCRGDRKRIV
# [24] = system: Rattus norvegicus; test: Maximal change in heart rate (HR) measured as % change from pretreatment value at dose of 10 mg/kg in SHR; assay type: functional; in short: as §1
# [25] = system: Rattus norvegicus; test: Maximal change in heart rate (HR) measured as % change from pretreatment value at dose of 1 mg/kg in SHR; assay type: functional; in short: as §1
# [26] = system: Rattus norvegicus; test: Maximal change in mean arterial blood pressure (MABP) measured as % change from pretreatment value at dose of 1 mg/kg in SHR; assay type: functional; in short: as §1
# [27] = system: Rattus norvegicus; test: Maximal change in mean arterial blood pressure (MABP) measured as % change from pretreatment value at dose of 25 mg/kg in SHR; assay type: functional; in short: as §1
# [28] = system: Rattus norvegicus; test: Maximal change in heart rate (HR) measured as pretreatment value at dose of 10 mg/kg in SHR; assay type: functional; in short: as §1
# [29] = target: Alpha-1 adrenergic receptor; test: The compound was evaluated for the antagonistic activity against alpha-1 adrenergic receptor.; details: read-out: pA2 (converted)
# Beta-1 adrenergic receptor, sequence (B0FL73 whole entry): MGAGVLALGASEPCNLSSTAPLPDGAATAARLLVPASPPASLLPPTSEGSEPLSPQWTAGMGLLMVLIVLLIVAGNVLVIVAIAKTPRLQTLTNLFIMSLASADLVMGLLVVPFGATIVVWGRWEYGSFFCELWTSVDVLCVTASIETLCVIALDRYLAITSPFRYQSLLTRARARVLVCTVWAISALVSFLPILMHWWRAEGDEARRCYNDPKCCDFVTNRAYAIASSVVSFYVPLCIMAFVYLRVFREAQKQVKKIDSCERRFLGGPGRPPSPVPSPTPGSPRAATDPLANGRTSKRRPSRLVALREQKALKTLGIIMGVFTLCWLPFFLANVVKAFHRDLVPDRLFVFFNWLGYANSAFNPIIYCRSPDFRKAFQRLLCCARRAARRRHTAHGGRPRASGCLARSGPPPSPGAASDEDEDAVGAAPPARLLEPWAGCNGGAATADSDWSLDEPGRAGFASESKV
# Beta-2 adrenergic receptor, sequence (Q8K4Z4 whole entry): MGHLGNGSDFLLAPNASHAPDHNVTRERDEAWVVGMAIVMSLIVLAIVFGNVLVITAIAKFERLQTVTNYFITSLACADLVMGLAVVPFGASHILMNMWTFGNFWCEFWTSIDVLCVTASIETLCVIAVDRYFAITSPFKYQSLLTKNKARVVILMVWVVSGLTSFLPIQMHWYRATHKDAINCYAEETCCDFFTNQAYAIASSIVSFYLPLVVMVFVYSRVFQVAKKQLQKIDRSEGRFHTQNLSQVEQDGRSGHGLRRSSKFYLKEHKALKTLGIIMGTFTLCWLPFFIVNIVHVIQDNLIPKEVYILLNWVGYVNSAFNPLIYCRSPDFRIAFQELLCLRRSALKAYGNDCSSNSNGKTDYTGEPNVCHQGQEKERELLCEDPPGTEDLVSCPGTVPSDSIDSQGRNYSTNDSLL
compound,measurement,setting,value
CC(CCc1ccccc1)NCC(O)c1cc(C(N)=O)c2[nH]ccc2c1 (centres undefined),Change,[1],-18%
same,HR,[2],419 beats min-1
same,HR,[3],439 beats min-1
same,HR,[4],442 beats min-1
same,MABP,[5],176 mmHg
same,Change,[6],-45%
same,MABP,[7],176 mmHg
same,MABP,[8],166 mmHg
same,MABP,[9],183 mmHg
same,Change,[10],-25%
same,MABP,[11],178 mmHg
same,HR,[12],426 beats min-1
same,Change,[13],-10%
same,Change,[14],-12%
same,Change,[15],89%
same,Kb,[16],39.8 nM
same,Change,[17],-32%
same,MABP,[18],171 mmHg
same,Change,[19],-40%
same,HR,[20],425 beats min-1
same,Kb,[21],50.1 nM
same,Change,[22],-26%
same,pA2,[23],5.4
same,Change,[24],-15%
same,Change,[25],-3%
same,Change,[26],-9%
same,Change,[27],-47%
same,HR,[28],430 beats min-1
same,Kb,[29],251 nM
